Measured values taken from ChEMBL document CHEMBL1131326, “Design, synthesis, and antiviral evaluations of 1-(substituted benzyl)-2-substituted-5,6-dichlorobenzimidazoles as nonnucleoside analogues of 2,5,6-trichloro-1-(beta-D-ribofuranosyl)benzimidazole” (J Med Chem, 1998).
pIC50: −log10 of the molar value.

What was measured:
[1] = tested on: Human betaherpesvirus 5; experiment: Antiviral activity against human cytomegalovirus (HCMV) by plaque reduction assay; format: functional, organism-based
Outline: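 HFF monolayers infected with about 100 pfu/cm² of HCMV Towne (isolate Po); after adsorption, compound in growth medium added to duplicate wells at four to eight concentrations.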

[2] = tested on: CEM-SS; experiment: Cytotoxicity against CEM-SS cells in terms of incorporation of [3H]dThd; format: functional, cell-based; settings: Homo sapiens
Outline: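 DNA synthesis in CEM-SS cells measured as uptake of [³H]dThd into total acid-precipitable material; results averaged from duplicate experiments.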

[3] = tested on: HFF; experiment: Visual cytotoxicity scored on HFF cells at a time of HCMV plaque enumeration; format: functional, cell-based; settings: Homo sapiens
Outline: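 Cytotoxicity in stationary HFF cells scored by microscopic inspection of cells not affected by virus, at time of HCMV plaque enumeration, in the plaque-assay plates.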

[4] = tested on: KB; experiment: Inhibition of KB cell growth determined by quadruplicate assays; format: functional, cell-based; settings: Homo sapiens
Outline: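 KB cells seeded at 3000-5000/well, overnight at 37 °C, then compound in quadruplicate at six to eight concentrations for 48 h (about two doublings) in CO₂. Cells fixed in 95% ethanol, stained with 0.1% crystal violet, dye eluted with acidified ethanol and read at 570 nm; IC50 by regression vs log concentration.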

[5] = tested on: Human alphaherpesvirus 1; experiment: Antiviral activity against herpes simplex virus type-1 (HSV-1); format: functional, organism-based
Outline: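 BSC-1 cells (10 000/well, MEM(E) + 10% calf serum) incubated overnight, then given drug in quadruplicate plus HSV-1 KOS at 100 pfu/well; 3 days at 37 °C. ELISA with HRP-conjugated rabbit anti-HSV-1 antibody, TMB substrate, stopped with H₂SO₄, absorbance at 450 and 570 nm; IC50 by regression of % absorbance reduction vs log concentration.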

[6] = tested on: Human immunodeficiency virus 1; experiment: Activity against HIV-1 by syncytial plaque assay performed in duplicate using CEM-SS cells; format: functional, organism-based; settings: Human immunodeficiency virus 1, CEM-SS
Outline: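 Syncytial plaque assay: poly-L-lysine-adherent CEM-SS cells infected with HIV-1 strain IIIB with or without compound at selected concentrations; syncytial plaques counted at 30-fold magnification 7 days postinfection; duplicate. IC50 from linear regression of percent inhibition against log concentration.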

[7] = tested on: Human immunodeficiency virus 2; experiment: Compound was tested for antiviral activity against HIV-2; format: functional, organism-based
[8] = Compound was tested for antiviral activity against HIV-1 resistant to TIBO A-17; format: functional, Human immunodeficiency virus 1
Outline: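 Syncytial plaque assay in duplicate sets on CEM-SS cells made adherent with poly-L-lysine. Virus was the A17 HIV-1 variant, resistant to nonnucleoside RT inhibitors including TIBO, or HIV-2, both from the AIDS Research and Reference Program. Infection was in the presence or absence of compound; syncytial plaques were counted at 30-fold magnification 7 days postinfection. IC50 came from linear regression of percent inhibition against log concentration.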

| pIC50 [1] | pIC50 [4] | pIC50 [5] | pIC50 [6] | Structure (SMILES) | pIC50 [2] | pIC50 [3] | pIC50 [7] | pIC50 [8] |
| --- | --- | --- | --- | --- | --- | --- | --- | --- |
| < 4.00 | 4.35 | < 4.00 | 4.92 | COc1ccc(Cn2c(N)nc3cc(Cl)c(Cl)cc32)cc1 | 4.57 | < 4.00 | – | – |
| < 4.00 | 4.46 | < 4.00 | 4.68 | Nc1nc2cc(Cl)c(Cl)cc2n1Cc1ccc([N+](=O)[O-])cc1 | 4.49 | < 4.00 | – | – |
| < 4.00 | – | – | 4.00 | CC(C)(C)c1ccc(Cn2c(Br)nc3cc(Cl)c(Cl)cc32)cc1 | < 4.00 | < 4.00 | – | – |
| 4.52 | 4.30 | 4.10 | 4.70 | Cc1ccc(Cn2c(N)nc3cc(Cl)c(Cl)cc32)cc1 | 4.40 | 4.49 | – | – |
| < 4.00 | – | – | – | Clc1cc2nc(Cl)n(CCc3ccccc3)c2cc1Cl | – | < 4.00 | – | – |
| < 5.00 | 4.11 | < 4.00 | 4.82 | Clc1cc2nc(Br)n(Cc3ccccc3Cl)c2cc1Cl | 4.13 | < 5.00 | – | – |
| 4.43 | 3.77 | 3.82 | – | Nc1nc2cc(Cl)c(Cl)cc2n1Cc1ccccc1 | – | 4.24 | – | – |
| < 4.00 | < 4.00 | < 4.00 | < 4.00 | FC(F)(F)c1ccc(Cn2c(Br)nc3cc(Cl)c(Cl)cc32)cc1 | < 4.00 | < 4.00 | – | – |
| 4.92 | 4.15 | 4.15 | 4.49 | Nc1nc2cc(Cl)c(Cl)cc2n1Cc1ccc(F)cc1 | 4.52 | 4.43 | – | – |
| < 4.00 | < 4.00 | < 4.00 | 4.48 | Cc1ccc(Cn2c(Cl)nc3cc(Cl)c(Cl)cc32)cc1 | < 4.00 | 4.49 | – | – |
| < 4.00 | 3.62 | < 4.00 | 4.70 | O=[N+]([O-])c1cccc(Cn2c(Cl)nc3cc(Cl)c(Cl)cc32)c1 | < 4.00 | < 4.00 | – | – |
| < 4.00 | – | – | 4.52 | Fc1ccc(Cn2c(Br)nc3cc(Cl)c(Cl)cc32)cc1 | < 4.00 | < 4.00 | – | – |
| < 4.00 | – | < 4.00 | 4.00 | Clc1cccc(Cn2c(Cl)nc3cc(Cl)c(Cl)cc32)c1 | < 4.00 | < 4.00 | – | – |
| < 4.00 | 4.15 | 4.19 | 5.23 | FC(F)(F)c1cc(Cn2c(Br)nc3cc(Cl)c(Cl)cc32)cc(C(F)(F)F)c1 | < 4.00 | < 4.00 | – | – |
| – | < 4.00 | – | – | OC[C@H]1O[C@H](n2c(Br)nc3cc(Cl)c(Cl)cc32)[C@@H](O)[C@H]1O | – | – | – | – |
| 4.49 | – | 4.22 | < 5.22 | Nc1nc2cc(Cl)c(Cl)cc2n1Cc1cc(C(F)(F)F)cc(C(F)(F)F)c1 | 4.47 | 4.49 | – | – |
| < 4.00 | 4.19 | < 4.00 | 4.68 | Nc1nc2cc(Cl)c(Cl)cc2n1Cc1cccc([N+](=O)[O-])c1 | 4.33 | < 4.00 | – | – |
| < 4.00 | 3.74 | < 4.00 | 5.11 | O=[N+]([O-])c1ccc(Cn2c(Cl)nc3cc(Cl)c(Cl)cc32)cc1 | 4.29 | < 4.00 | – | – |
| < 4.00 | < 4.00 | < 4.00 | < 4.00 | FC(F)(F)c1cc(Cn2c(Cl)nc3cc(Cl)c(Cl)cc32)cc(C(F)(F)F)c1 | < 4.00 | < 4.00 | – | – |
| < 4.00 | < 4.00 | < 4.00 | < 4.00 | Clc1ccc(Cn2c(Br)nc3cc(Cl)c(Cl)cc32)cc1 | < 4.00 | < 4.00 | – | – |
| < 4.00 | < 4.00 | < 4.00 | 4.57 | Clc1cc2nc(Br)n(Cc3ccccc3)c2cc1Cl | < 4.00 | < 4.00 | – | – |

| pIC50 [1] | pIC50 [4] | pIC50 [5] | pIC50 [6] | Structure (SMILES) | pIC50 [2] | pIC50 [3] | pIC50 [7] | pIC50 [8] |
| --- | --- | --- | --- | --- | --- | --- | --- | --- |
| < 4.00 | < 4.00 | < 4.00 | < 4.00 | FC(F)(F)c1cccc(Cn2c(Cl)nc3cc(Cl)c(Cl)cc32)c1 | < 4.00 | < 4.00 | – | – |
| < 4.00 | – | – | 4.92 | FC(F)(F)c1cccc(Cn2c(Br)nc3cc(Cl)c(Cl)cc32)c1 | < 4.00 | < 4.00 | – | – |
| < 4.00 | < 4.00 | < 4.00 | < 4.00 | Clc1ccc(Cn2c(Br)nc3cc(Cl)c(Cl)cc32)cc1Cl | < 4.00 | < 4.00 | – | – |
| < 4.00 | < 4.00 | < 4.00 | < 4.00 | Clc1ccc(Cn2c(Cl)nc3cc(Cl)c(Cl)cc32)cc1Cl | < 4.00 | < 4.00 | – | – |
| < 4.00 | < 4.00 | < 4.00 | 4.59 | COc1ccc(Cn2c(Cl)nc3cc(Cl)c(Cl)cc32)cc1 | < 4.00 | < 4.00 | – | – |
| < 4.00 | < 4.00 | < 4.00 | < 4.00 | Cc1ccc(Cn2c(Br)nc3cc(Cl)c(Cl)cc32)cc1 | < 4.00 | < 4.00 | – | – |
| < 4.00 | < 4.00 | 4.15 | < 4.00 | Clc1cccc(Cn2c(Br)nc3cc(Cl)c(Cl)cc32)c1 | < 4.00 | < 4.00 | – | – |
| 4.49 | – | – | 5.74 | Nc1nc2cc(Cl)c(Cl)cc2n1Cc1ccc(C(F)(F)F)cc1 | 4.70 | 4.49 | – | – |
| 4.49 | – | < 4.00 | 5.22 | Nc1nc2cc(Cl)c(Cl)cc2n1Cc1ccccc1Cl | 4.44 | 4.49 | – | – |
| < 4.00 | < 4.00 | < 4.00 | – | Clc1cc2nc(Br)n(CCc3ccccc3)c2cc1Cl | – | < 4.00 | – | – |
| 4.40 | 4.46 | 4.30 | < 5.22 | Nc1nc2cc(Cl)c(Cl)cc2n1Cc1ccc(Cl)c(Cl)c1 | 4.52 | 4.49 | – | – |
| < 4.00 | 4.19 | 4.15 | < 4.52 | Nc1nc2cc(Cl)c(Cl)cc2n1Cc1cccc(Cl)c1 | 4.43 | < 4.00 | – | – |
| < 4.00 | < 4.00 | < 4.00 | < 4.00 | CC(C)(C)c1ccc(Cn2c(Cl)nc3cc(Cl)c(Cl)cc32)cc1 | < 4.00 | < 4.00 | – | – |
| < 4.00 | 4.26 | < 4.00 | 5.22 | COc1ccc(Cn2c(Br)nc3cc(Cl)c(Cl)cc32)cc1 | 4.22 | < 4.00 | – | – |
| 4.66 | 4.35 | 4.30 | – | CC(C)Nc1nc2cc(Cl)c(Cl)cc2n1Cc1ccccc1 | – | 4.66 | – | – |
| < 4.00 | < 4.00 | < 4.00 | – | Clc1cc2nc(Cl)n(Cc3ccccc3)c2cc1Cl | – | < 4.00 | – | – |
| 4.49 | 4.35 | 4.22 | < 5.00 | Nc1nc2cc(Cl)c(Cl)cc2n1Cc1cccc(C(F)(F)F)c1 | 4.77 | 4.49 | – | – |
| 4.66 | 4.30 | 4.22 | 5.00 | CC(C)(C)c1ccc(Cn2c(N)nc3cc(Cl)c(Cl)cc32)cc1 | 4.57 | 4.49 | – | – |
| < 4.00 | < 4.00 | < 4.00 | < 4.00 | FC(F)(F)c1ccc(Cn2c(Cl)nc3cc(Cl)c(Cl)cc32)cc1 | < 4.00 | < 4.00 | – | – |
| < 4.00 | 4.19 | 4.10 | 4.92 | Cc1cccc(Cn2c(N)nc3cc(Cl)c(Cl)cc32)c1 | 4.32 | < 4.00 | – | – |
| < 4.00 | 4.35 | < 4.00 | 5.00 | Nc1nc2cc(Cl)c(Cl)cc2n1Cc1ccc(Cl)cc1 | 4.49 | < 4.00 | – | – |

| Structure (SMILES) | pIC50 [1] | pIC50 [4] | pIC50 [5] | pIC50 [6] | pIC50 [2] | pIC50 [3] | pIC50 [7] | pIC50 [8] |
| --- | --- | --- | --- | --- | --- | --- | --- | --- |
| Clc1cc2nc(Cl)n(Cc3ccccc3Cl)c2cc1Cl | 4.52 | 3.81 | < 4.00 | 4.82 | 4.15 | < 4.00 | < 4.52 | 4.89 |
